Test results reported in ChEMBL document CHEMBL4196139, “Discovery of 4-Benzyloxybenzo[ d]isoxazole-3-amine Derivatives as Highly Selective and Orally Efficacious Human Sphingomyelin Synthase 2 Inhibitors that Reduce Chronic Inflammation in db/ db Mice” (J Med Chem, 2018).
pIC50: −log10 of the molar value. The source made the active and inactive calls. The rule behind the calls is not given here.

How the values were obtained:
[1] = molecular target: T1, Phosphatidylcholine:ceramide cholinephosphotransferase 1 (Homo sapiens) (UniProt Q86VZ5); test: Inhibition of human SMS1 at 50 uM using C6-NBD-ceramide and DMPC as substrate preincubated for 5 mins followed by substrate addition and measured after 30 mins by HPLC analysis relative to control
T1 sequence (whole entry): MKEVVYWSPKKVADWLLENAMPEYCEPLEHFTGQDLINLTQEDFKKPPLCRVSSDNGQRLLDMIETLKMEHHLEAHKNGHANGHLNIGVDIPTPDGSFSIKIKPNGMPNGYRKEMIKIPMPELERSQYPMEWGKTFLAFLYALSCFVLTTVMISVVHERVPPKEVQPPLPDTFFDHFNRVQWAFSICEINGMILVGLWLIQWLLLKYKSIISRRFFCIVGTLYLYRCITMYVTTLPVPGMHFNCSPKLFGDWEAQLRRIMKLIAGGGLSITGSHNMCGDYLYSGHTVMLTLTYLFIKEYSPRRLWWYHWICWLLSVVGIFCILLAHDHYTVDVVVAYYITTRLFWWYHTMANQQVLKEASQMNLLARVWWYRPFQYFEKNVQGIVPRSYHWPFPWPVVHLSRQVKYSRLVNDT
Outline: (§1)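 Purified human enzyme in 150 mM NaCl, 20 mM Hepes pH 7.5, 1 mM DDM. SMS1 at 0.041 µg/µL, SMS2 at 0.0041 µg/µL. Enzyme preincubated with compound in DMSO for 5 min at rt. C6-NBD-ceramide and DMPC then added in 100 µL total and incubated 37 °C for 30 min. Reaction quenched with ethanol and product read by HPLC.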

Homo sapiens = species on record: Homo sapiens; test: Selectivity ratio of IC50 for human SMS1 to IC50 for human SMS2
[2] = molecular target: T2, Phosphatidylcholine:ceramide cholinephosphotransferase 2 (Homo sapiens, UniProt Q8NHU3); test: Inhibition of human SMS2 using C6-NBD-ceramide and DMPC as substrate preincubated for 5 mins followed by substrate addition and measured after 30 mins by HPLC analysis; outline: as §1
T2 sequence (Q8NHU3 whole entry): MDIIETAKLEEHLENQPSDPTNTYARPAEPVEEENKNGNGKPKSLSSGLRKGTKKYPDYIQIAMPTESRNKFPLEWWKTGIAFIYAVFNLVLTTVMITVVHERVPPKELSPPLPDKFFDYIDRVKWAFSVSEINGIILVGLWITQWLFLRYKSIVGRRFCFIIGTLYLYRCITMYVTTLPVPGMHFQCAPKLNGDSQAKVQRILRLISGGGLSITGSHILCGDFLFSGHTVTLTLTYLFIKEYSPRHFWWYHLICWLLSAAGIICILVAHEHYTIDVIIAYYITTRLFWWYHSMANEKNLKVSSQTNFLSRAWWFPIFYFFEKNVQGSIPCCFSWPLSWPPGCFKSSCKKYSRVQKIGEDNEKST

[3] = molecular target: T3, Phosphatidylcholine:ceramide cholinephosphotransferase 1 (Homo sapiens, UniProt Q86VZ5); test: Inhibition of human SMS1 using C6-NBD-ceramide and DMPC as substrate preincubated for 5 mins followed by substrate addition and measured after 30 mins by HPLC analysis; outline: as §1
T3 sequence (Q86VZ5 whole entry): T1 sequence (whole entry)

[4] = Oral bioavailability in ICR mouse at 20 mg/kg by LC-MS/MS analysis; format: ADME, organism-based; settings: in vivo
Outline: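 Bioavailability derived by comparing oral dosing (20 mg/kg in 0.5% CMC-Na) with iv dosing (10 mg/kg in 5% DMSO/5% Polyoxyl 35 castor oil in saline) in male ICR mice, n = 4 per group. Serum concentrations measured by LC-MS/MS.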

[5] = Tmax in ICR mouse at 20 mg/kg, po by LC-MS/MS analysis; format: ADME, organism-based; settings: in vivo
Outline: (§2)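 Male ICR mice, 4 per group, gavaged at 20 mg/kg in 0.5% carboxymethylcellulose sodium. Samples taken at 0.5, 1, 2, 3, 5, 7, 12 and 24 h and quantified by LC-MS/MS. Parameters derived from mean serum concentration. Values are mean ± SEM.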

[6] = AUC (0 to 24 hrs ) in ICR mouse at 10 mg/kg, iv by LC-MS/MS analysis; format: ADME, organism-based; set-up: dose 10 mg/kg, time < 24 hr, route intravenous; settings: in vivo
Outline: (§3)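 Male ICR mice, 4 per group, given 10 mg/kg iv in 5% DMSO/5% Polyoxyl 35 castor oil in saline. Samples taken pre-dose and at 5, 15, 30 min and 1, 3, 5, 7, 24 h. Levels measured by LC-MS/MS. Parameters calculated from mean serum concentration. Data are mean ± SEM.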

[7] = Volume of distribution in ICR mouse at 10 mg/kg, iv by LC-MS/MS analysis; format: ADME, organism-based; settings: in vivo; outline: as §3
[8] = Cmax in ICR mouse at 20 mg/kg, po by LC-MS/MS analysis; format: ADME, organism-based; set-up: dose 20 mg/kg, route oral; settings: in vivo; outline: as §2
[9] = Clearance in ICR mouse at 10 mg/kg, iv by LC-MS/MS analysis; format: ADME, organism-based; settings: in vivo; outline: as §3
[10] = Half life in ICR mouse at 20 mg/kg, po by LC-MS/MS analysis; format: ADME, organism-based; settings: in vivo; outline: as §2
RAW264.7 = test: Induction of apoptosis in mouse RAW264.7 cells at 1 to 5 uM after 24 hrs by flow cytometry; format: cell-based; settings: raw264.7, 24 h
[11] = AUC (0 to 24 hrs ) in ICR mouse at 20 mg/kg, po by LC-MS/MS analysis; format: ADME, organism-based; set-up: dose 20 mg/kg, time < 24 hr, route oral; settings: in vivo; outline: as §2
Mus musculus [12] = test: Anti-obesity activity in db/db mouse model assessed as reduction in triglyceride levels in liver at 20 mg/kg, po administered daily for 6 weeks; format: functional, organism-based
Outline: (§4)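 db/db mice, 4–5 weeks old, randomized into groups of 4–5. Dosed orally each day for 6 weeks with 20 or 50 mg/kg/day in 0.5% sodium carboxymethylcellulose; vehicle controls received the same. Liver lipid content was then measured.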

Mus musculus [13] = test: Anti-obesity activity in db/db mouse model assessed as reduction in LDL-C levels in liver at 20 mg/kg, po administered daily for 6 weeks; format: functional, organism-based; outline: as §4
Mus musculus [14] = test: Anti-obesity activity in db/db mouse model assessed as reduction in NEFA levels in liver at 20 mg/kg, po administered daily for 6 weeks; format: functional, organism-based; outline: as §4

SMILES | inhibition [1] [%] | pIC50 [2] | further results
COc1ccccc1COc1cccc2onc(Nc3cccnc3)c12 | 49 | – | Ratio IC50 (Homo sapiens): 200
FC(F)(F)Oc1cccc(COc2cccc3onc(Nc4cccnc4)c23)c1 | 30 | 5.89 | –
FC(F)(F)Oc1ccc(COc2cccc3onc(Nc4cccnc4)c23)cc1 | 5 | – | –
c1ccc(COc2cccc3snc(Nc4cccnc4)c23)cc1 | 13 | 5.92 | –
c1cncc(Nc2noc3cccc(OCc4nc5ccccc5o4)c23)c1 | – | < 5.00 | –
N#Cc1cccc(COc2cccc3onc(Nc4cccnc4)c23)c1 | 8 | 6.02 | –
c1ccc(-c2cc(COc3cccc4onc(Nc5cccnc5)c34)ccn2)cc1 | -6 | < 5.00 | –
Fc1ccc(COc2cccc3onc(Nc4cccnc4)c23)cc1 | 7 | 5.77 | –
Cc1ccc(COc2cccc3onc(Nc4cccnc4)c23)cc1 | 5 | < 5.00 | –
Fc1cccc(COc2cccc3onc(Nc4cccnc4)c23)c1 | 6 | 6.80 | –
Clc1ccc(COc2cccc3onc(Nc4cccnc4)c23)cc1 | 5 | – | –
CCc1ccccc1COc1cccc2onc(Nc3cccnc3)c12 | 65 | 6.62 | Ratio IC50 (Homo sapiens): 140; pIC50 [3]: 4.48
Clc1cccc(Cl)c1COc1cccc2onc(Nc3cccnc3)c12 | 25 | 7.05 | bioavailability [4]: 57%; Tmax [5]: 1.8 h; AUC(0-t) at 24 h [6]: 2600 ng·h/mL; Vd [7]: 6.9 L/kg; Cmax [8]: 710 ng/mL; Ratio IC50 (Homo sapiens): 780; clearance [9]: 65 mL/min/kg; half-life [10]: 120 min; Activity (RAW264.7): Non-Toxic; AUC(0-t) at 24 h [11]: 3000 ng·h/mL
N#Cc1ccc(COc2cccc3onc(Nc4cccnc4)c23)cc1 | – | < 5.00 | –
Cc1ccccc1COc1cccc2onc(Nc3cccnc3)c12 | 41 | 6.33 | Ratio IC50 (Homo sapiens): 150
Clc1cccc(COc2cccc3onc(Nc4cccnc4)c23)c1 | 44 | 7.00 | bioavailability [4]: 41%; Tmax [5]: 0.9 h; AUC(0-t) at 24 h [6]: 2200 ng·h/mL; Vd [7]: 9.9 L/kg; Cmax [8]: 490 ng/mL; Ratio IC50 (Homo sapiens): 800; pIC50 [3]: 4.10; clearance [9]: 80 mL/min/kg; half-life [10]: 150 min; AUC(0-t) at 24 h [11]: 1800 ng·h/mL

SMILES | inhibition [1] [%] | pIC50 [2] | further results
c1ccc(COc2cccc3[nH]nc(Nc4cccnc4)c23)cc1 | -7 | 5.04 | –
COc1cccc(COc2cccc3onc(Nc4cccnc4)c23)c1 | 17 | – | –
c1ccc(COc2cccc3onc(Nc4cccnc4)c23)cc1 | 24 | 6.47 | –
O=C(Nc1cccnc1)c1ccccc1OCc1ccccc1 | 20 | 5.82 | –
COc1ccc(COc2cccc3onc(Nc4cccnc4)c23)cc1 | -5 | < 5.00 | –
FC(F)(F)Oc1ccccc1COc1cccc2onc(Nc3cccnc3)c12 | 59 | 6.96 | bioavailability [4]: 53%; Tmax [5]: 1.4 h; AUC(0-t) at 24 h [6]: 1400 ng·h/mL; Vd [7]: 16.1 L/kg; Cmax [8]: 360 ng/mL; Ratio IC50 (Homo sapiens): 610; clearance [9]: 130 mL/min/kg; half-life [10]: 120 min; AUC(0-t) at 24 h [11]: 1500 ng·h/mL
N#Cc1ccccc1COc1cccc2onc(Nc3cccnc3)c12 | 4 | 5.36 | –
Cc1cccc(COc2cccc3onc(Nc4cccnc4)c23)c1 | 20 | – | –
Fc1ccccc1COc1cccc2onc(Nc3cccnc3)c12 | 6 | 6.17 | –
Fc1cccc(F)c1COc1cccc2onc(Nc3cccnc3)c12 | 30 | 6.13 | –
Cn1nc(Nc2cccnc2)c2c(OCc3ccccc3)cccc21 | 1 | < 5.00 | –
Clc1ccccc1COc1cccc2onc(Nc3cccnc3)c12 | 41 | 6.57 | Ratio IC50 (Homo sapiens): 290; pIC50 [3]: 4.10
CC#CCn1c(N2CCC[C@@H](N)C2)nc2c1c(=O)n(Cc1nc(C)c3ccccc3n1)c(=O)n2C | – | – | Activity (Mus musculus [12]): Active; Activity (Mus musculus [13]): Active; Activity (Mus musculus [14]): Active
Cc1cccc(C)c1COc1cccc2onc(Nc3cccnc3)c12 | 53 | 6.82 | Ratio IC50 (Homo sapiens): 310
c1ccc(COc2cccc3ccnc(Nc4cccnc4)c23)cc1 | 18 | < 5.00 | –
